# Assay results: ChEMBL document CHEMBL1147044, “Design of helical, oligomeric HIV-1 fusion inhibitor peptides with potent activity against enfuvirtide-resistant virus” (Proc Natl Acad Sci U S A, 2007)
# Assays:
# [1] = test system: Human immunodeficiency virus 1; test: Antiviral activity against HIV1 098-T1249 isolate infected in human PBMCs by reverse transcriptase assay; type: functional, organism-based
# Method in brief: (§1)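 CD8-depleted activated PBMC targets infected at high MOI by spinoculation; infected cells incubated with uninfected targets at 2 × 10⁵ cells per well with serially diluted peptide for 9 days. Fresh compound added and samples taken every 2–3 days. Replication read by reverse transcriptase assay; IC50 from reduction in RT signal relative to infected untreated wells.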
# [2] = Clearance in cynomolgus monkey at 1 to 2 mg/kg, iv; type: ADME, organism-based, Macaca fascicularis; design: dose 1-2 mg/kg, route intravenous; details: in vivo
# Method in brief: (§2)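 Male cynomolgus monkeys received a single i.v. dose of about 1–2 mg/kg in isotonic phosphate-mannitol vehicle, given as cassettes (typically n ≤ 8). Plasma was protein-precipitated with 0.5% formic acid in acetonitrile and peptide measured by reversed-phase HPLC. Parameters were fitted with mono- or biexponential models.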
# [3] = test system: Human immunodeficiency virus 1; test: Antiviral activity against HIV1 3B infected in human PBMCs by reverse transcriptase assay; type: functional, organism-based; details: Human immunodeficiency virus 1, 3B; method in brief: as §1
# [4] = test system: Human immunodeficiency virus 1; test: Antiviral activity against HIV1 098-T20 isolate infected in human PBMCs by reverse transcriptase assay; type: functional, organism-based; method in brief: as §1
# [5] = Half life in cynomolgus monkey at 1 to 2 mg/kg, iv; type: ADME, organism-based, Macaca fascicularis; design: dose 1-2 mg/kg, route intravenous; details: in vivo; method in brief: as §2
# [6] = test system: Human immunodeficiency virus 1; test: Antiviral activity against HIV1 098-T651 isolate infected in human PBMCs by reverse transcriptase assay; type: functional, organism-based; method in brief: as §1
# [7] = test system: Human immunodeficiency virus 1; test: Antiviral activity against HIV1 098 isolate infected in human PBMCs by reverse transcriptase assay; type: functional, organism-based; method in brief: as §1
# [8] = test system: Human immunodeficiency virus 1; test: Binding affinity to HIV1 gp41 heptad repeat 1 region assessed as thermal stability of HR1/HR2 peptide bundle complex at 1 uM in presence of 8M urea
Compound,IC50 [1] [µg/mL],clearance [2] [mL/min/kg],IC50 [3] [µg/mL],IC50 [4] [µg/mL],half-life [5] [h],IC50 [6] [µg/mL],IC50 [7] [µg/mL],Tm [8] [°C]
CC[C@H](C)[C@H](NC(=O)[C@H](CCC(N)=O)NC(=O)[C@H](C)NC(=O)[C@H](CCC(N)=O)NC(=O)[C@H](CCC(=O)O)NC(=O)[C@H](CC(C)C)NC(=O)[C@H](CC(C)C)NC(=O)[C@H](C)NC(=O)[C@@H](NC(=O)[C@@H](NC(=O)[C@H](CCCCN)NC(=O)[C@H](CCC(N)=O)NC(=O)[C@H](CCC(=O)O)NC(=O)[C@H](Cc1c[nH]c2ccccc12)NC(=O)[C@H](CCC(=O)O)NC(=O)[C@H](CCC(N)=O)NC(=O)[C@@H](N)Cc1c[nH]c2ccccc12)[C@@H](C)CC)[C@@H](C)O)C(=O)N[C@@H](CCC(N)=O)C(=O)N[C@@H](CCC(N)=O)C(=O)N[C@@H](CCC(=O)O)C(=O)N[C@@H](CCCCN)C(=O)N[C@@H](CC(N)=O)C(=O)N[C@@H](CCC(=O)O)C(=O)N[C@@H](Cc1ccc(O)cc1)C(=O)N[C@@H](CCC(=O)O)C(=O)N[C@@H](CC(C)C)C(=O)N[C@@H](CCC(N)=O)C(=O)N[C@@H](CCCCN)C(=O)N[C@@H](CC(C)C)C(=O)N[C@@H](CC(=O)O)C(=O)N[C@@H](CCCCN)C(=O)N[C@@H](Cc1c[nH]c2ccccc12)C(=O)N[C@@H](C)C(=O)N[C@@H](CO)C(=O)N[C@@H](CC(C)C)C(=O)N[C@@H](Cc1c[nH]c2ccccc12)C(=O)N[C@@H](CCC(=O)O)C(=O)N[C@@H](Cc1c[nH]c2ccccc12)C(=O)N[C@@H](Cc1ccccc1)C(=O)O,0.363,0.167,0.003,0.022,5.9,8.14,0.013,59
H-TTWEAWDRAIAEYAARIEALIRAAQELQEKLEAALREL-OH,0.555,0.0333,0.172,0.416,30.8,0.987,0.6,92
H-TTWEAWDRAIAEYAARIEALIRAAQELQEKNEAALREL-OH,0.03,0.433,0.007,0.035,7.6,0.02,0.021,89
H-TTWEAWDRAIAEYAARIEALIRAAQEQQEKLEAALREL-OH,0.025,0.15,0.012,0.028,17.9,0.044,0.045,86
H-TTWEAWDRAIAEYAARIEALIRAAQEQQEKLEAVLREL-OH,0.046,0.0667,0.022,0.093,28.6,0.242,0.049,85
H-TTWEAWDRAIAEYAARIEALIRALQELQEKNEAALREL-OH,0.147,0.133,0.03,0.084,8.6,0.242,0.054,82
H-TTWEAWDRAIAEYAARIEALIRALQEQQEKNEAILREL-OH,0.038,0.2,0.019,0.079,12.4,0.196,0.043,85
H-TTWEAWDRAIAEYAARIEALIRASQEQQEKNEAELREL-OH,0.072,1.43,0.006,0.022,1.2,1.31,0.013,78
enfuvirtide,55,0.667,0.006,0.526,8.8,47.8,0.05,< 5
